Experimental data reported in ChEMBL document CHEMBL1131430, “Discovery and structure-activity relationship of the first non-peptide competitive human glucagon receptor antagonists” (J Med Chem, 1998).

Each molecule was assayed against T1, Glucagon receptor (Homo sapiens, UniProt P47871) (assay: Binding affinity towards cloned human glucagon receptor in BHK cells.).
T1 sequence (P47871 whole entry): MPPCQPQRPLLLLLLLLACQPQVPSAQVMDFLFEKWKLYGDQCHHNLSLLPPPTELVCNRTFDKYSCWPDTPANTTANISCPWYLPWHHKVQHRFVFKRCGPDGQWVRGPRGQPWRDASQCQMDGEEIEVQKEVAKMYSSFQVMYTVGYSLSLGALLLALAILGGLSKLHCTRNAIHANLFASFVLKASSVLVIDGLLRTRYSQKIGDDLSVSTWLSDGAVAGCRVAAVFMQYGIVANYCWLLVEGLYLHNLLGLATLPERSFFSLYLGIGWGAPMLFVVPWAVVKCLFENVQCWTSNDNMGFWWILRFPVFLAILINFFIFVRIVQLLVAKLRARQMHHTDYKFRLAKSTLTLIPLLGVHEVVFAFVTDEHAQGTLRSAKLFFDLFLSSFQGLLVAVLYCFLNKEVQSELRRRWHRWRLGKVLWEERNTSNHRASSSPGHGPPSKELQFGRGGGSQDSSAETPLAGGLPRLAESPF
Assay type: cell-based
Outline: (§1)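 Competition binding on plasma membranes (0.5 μg protein/well) from BHK cells stably expressing recombinant human glucagon receptor, selected with 0.5 mg/mL G-418. Nonspecific binding with 10⁻⁶ M glucagon. Filtration, gamma counting; IC50 mean ± SD, n = 2.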
With `Oc1ccc(C(O)CSc2nc3ccccc3[nH]2)cc1Cl` (stereo not drawn) the IC50 was > 500 µM.
Molecule `O=C(CSc1nnc(-c2ccccc2)[nH]1)c1ccc(O)c(O)c1` has an IC50 of 55 µM.
For `O=C(CSc1nc2ccccc2[nH]1)c1ccc(Cl)c(Cl)c1`, the IC50 was > 500 µM.
`COC(=O)c1cccc(COc2ccc3[nH]c(SCC(=O)c4ccc(O)c(O)c4)nc3c2)c1` showed an IC50 of 16 µM.
With `O=C(O)c1cccc(C(=O)CSc2nc3ccccc3[nH]2)c1` the IC50 was > 500 µM.
`O=C(CSc1nc2ccccc2[nH]1)c1ccc(O)c(Cl)c1` gave an IC50 of 12 µM.
`O/N=C(/CSc1nc2ccccc2[nH]1)c1ccc(O)c(Cl)c1` was tested, and the IC50 was > 500 µM.
In the case of `O=C(CSc1nc2ccccc2[nH]1)c1ccc(O)cc1`, the IC50 is reported as > 60 µM.
`O=C(CSc1nc2ccccc2[nH]1)c1cccc(O)c1` was tested, and the IC50 was 380 µM.
For `O=C(CSc1nc2ccccc2[nH]1)c1cc(O)cc(O)c1`, the IC50 was > 500 µM.
`O=C(CSc1nc2ccccc2s1)c1ccc(O)c(O)c1` gave an IC50 of 73 µM.
`O=C(CSc1ccc2ccccc2n1)c1ccc(O)c(O)c1` showed an IC50 of 160 µM.
`O=C(CSc1nc2ccccc2[nH]1)c1ccc(O)c(C(=O)O)c1` showed an IC50 of 200 µM.
Work on `CC(C)(C)c1ccc2nc(SCC(=O)c3ccc(O)c(O)c3)[nH]c2c1` yielded an IC50 of 5.4 µM.
`O=C(CSc1nc(-c2ccccc2)c(-c2ccccc2)[nH]1)c1ccc(O)c(O)c1` was tested, and the IC50 was 180 µM.
In the case of `O=C(CCCSc1nc2ccccc2[nH]1)c1ccc(O)c(O)c1`, the IC50 is reported as > 500 µM.
Molecule `O=C(CSc1nc2ccc([N+](=O)[O-])cc2[nH]1)c1ccc(O)c(O)c1` has an IC50 of 55 µM.
In the case of `O=C(CSc1nc2ccccc2[nH]1)c1ccccc1`, the IC50 is reported as > 500 µM.
Molecule `COc1ccc2[nH]c(SCC(=O)c3ccc(O)c(O)c3)nc2c1` has an IC50 of 42 µM.
In the case of `COC(=O)c1cccc(COc2ccc3[nH]c(SCC(=O)c4ccc(O)c(Cl)c4)nc3c2)c1`, the IC50 is reported as 9.2 µM.
`Oc1ccc(/C(CSc2nc3ccccc3[nH]2)=N\OCc2ccccc2)cc1Cl` was tested, and the IC50 was > 500 µM.
`COc1ccc(C(=O)CSc2nc3ccccc3[nH]2)cc1OC` was tested, and the IC50 was > 500 µM.
With `O=C(O)c1ccc(C(=O)CSc2nc3ccccc3[nH]2)cc1` the IC50 was > 500 µM.
`O=C(CSc1ncc[nH]1)c1ccc(O)c(O)c1` was tested, and the IC50 was > 500 µM.
`CO/N=C(/CSc1nc2ccccc2[nH]1)c1ccc(O)c(Cl)c1` was tested, and the IC50 was > 500 µM.
With `Cn1c(SCC(=O)c2ccc(O)c(O)c2)nc2ccccc21` the IC50 was > 500 µM.
`O=C(O)c1cccc(COc2ccc3[nH]c(SCC(=O)c4ccc(O)c(O)c4)nc3c2)c1` gave an IC50 of 95 µM.
For `O=C(CSc1nc2cc(OCc3ccccc3)ccc2[nH]1)c1ccc(O)c(O)c1`, the IC50 was 18 µM.
With `O=C(CSc1nc2cc(Cl)c(Cl)cc2[nH]1)c1ccc(O)c(O)c1` the IC50 was 20 µM.
With `COc1cc(C(=O)CSc2nc3ccccc3[nH]2)ccc1O` the IC50 was 41 µM.
Work on `O=C(CSc1nc2ccccc2o1)c1ccc(O)c(O)c1` yielded an IC50 of 250 µM.
With `CCCC(Sc1nc2ccccc2[nH]1)C(=O)c1ccc(O)c(O)c1` (stereo not drawn) the IC50 was > 500 µM.

The molecules below were run against T1, Glucagon receptor (assay: Compound was evaluated for its binding affinity towards cloned human Glucagon receptor in BHK cells).
Assay type: cell-based
Outline: as §1
`O=C(CSc1nc2ccccc2[nH]1)c1ccc(O)c(O)c1` showed an IC50 of 20 µM.
